Reference: ChEMBL document CHEMBL1177679, “Design and synthesis of novel benzimidazole derivatives as inhibitors of hepatitis B virus” (Bioorg Med Chem, 2010)

Assays:
[1] = Selectivity index, ratio of CC50 for human HepG2(2.2.15) cells to IC50 for Hepatitis B virus; assay type: functional
Summary of the method: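 SI calculated as CC50 (MTT, HepG2.2.15, 8 days) divided by IC50 for inhibition of cytoplasmic HBV-DNA synthesis (fluorescent PCR) in the same cells.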

[2] = Cytotoxicity against human HepG2(2.2.15) cells after 8 days by MTT assay; assay type: cell-based
Summary of the method: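 HepG2.2.15 cells in triplicate, exposed 8 days to various doses; media-only controls. MTT (5 g/L) added 4 h before end, cells lysed with 10% SDS/50% DMF pH 7.2, OD read at 570 nm 6 h later.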

Hepatitis B virus = assay: Antiviral activity against Hepatitis B virus infected in human HepG2(2.2.15) cells assessed as inhibition of viral cytoplasmic DNA synthesis after 8 days by RT-PCR analysis; assay type: functional, organism-based; conditions: HepG2 2.2.15, 192 h

SMILES: Nc1ccn([C@@H]2CS[C@H](CO)O2)c(=O)n1 [LAMIVUDINE]
- Selectivity Index [1]: 31.3
- CC50 at 192 h [2]: 5000 nM
- IC50 (Hepatitis B virus): 160 nM
